# INS-1E rescue: preserves ATP levels in cytokine-treated INS-1E cells. INS-1E cytokine-induced death, ATP luminescence, 48 h; normalised: neutral wells 0, positive control 100. protection from cytokine-induced ATP loss, % at 10 µM. 20,000 compounds, 0.1% hits;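 active = mean replicate protection from cytokine-induced ATP loss at least 50% and at least 75% of replicates each reaching 50%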
#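 Test system: INS-1E rat cells | Quantity: 8000 cells per well | Medium: Phenol-red-free RPMI with 5% fetal bovine serum | Reagent: Cytokine cocktail of IFN-γ, TNF-α and IL-1β | Doses: One compound concentration, pin transfer | Timing: 48 h co-treatment, 10 min post-lysis read | Technique: Luminescent ATP assay (CellTiter-Glo)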
# A1 apoptosis 2: blocks A1, raising caspase activity. MEF A1-2A-BIM cells, caspase-Glo luminescence, 3 h; percent of clofoctol response, DMSO zero. caspase activation, % (test concentration not listed). 24,000 tested, under 10 active. AID 2465; in the data active = caspase activation above about 5.9%
#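 Material: A1-2A-BIM-expressing MEF cells. Buffer or medium: RPMI-1640 plus 10% FBS. Incubation: cells settled overnight, compound exposure 3 h at 37 °C, 5% CO2. Signal: Caspase-Glo 3/7 luminescence, 1 h at room temperature.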
# T cruzi intra: blocks T. cruzi growth inside host cells | 22,000 compounds, 4.9% hits | activity score (inhibition), % at 5.01 µM | intracellular Trypanosoma cruzi in host cells, plate reader; in the data active = activity score above about 55%;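 note: parasites and compound incubated about four days before reading; 0% = median of neutral control wells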
# Starred values were filed as active, the others as inactive; x = no result given. Many of the other results were omitted from the sample, so hits are more common in it than they were.
SMILES,INS-1E rescue,A1 apoptosis 2,T cruzi intra
C[C@@H]1CN([C@H](C)CO)C(=O)c2cc(NS(=O)(=O)c3cn(C)cn3)ccc2O[C@@H](C)CCCCO[C@@H]1CN(C)S(=O)(=O)c1cn(C)cn1,x,0.9,x
C[C@@H]1CN([C@H](C)CO)C(=O)c2cc(N(C)C)ccc2O[C@H]1CN(C)S(=O)(=O)c1cccs1,x,1.4,x
C[C@H](CO)N1C[C@H](C)[C@H](CN(C)C(=O)Nc2cccc3ccccc23)Oc2c(NC(=O)c3ccncc3)cccc2C1=O,1.2,1.8,69.9*
C[C@H]1CN([C@@H](C)CO)C(=O)c2cc(NC(=O)CCCN(C)C)ccc2O[C@H]1CN(C)C(=O)Nc1ccc(F)cc1,2.2,-0.2,-10.9
COc1ccc(S(=O)(=O)Nc2ccc3c(c2)CC(=O)N([C@H](C)CO)C[C@@H](C)[C@@H](CN(C)S(=O)(=O)c2ccccc2)O3)cc1,7.1,0.6,74.2*
C[C@H](CO)N1C[C@H](C)[C@H](CN(C)Cc2ccc3c(c2)OCO3)Oc2ccc(NS(=O)(=O)c3cccs3)cc2C1=O,-9.1,-0.8,17.6
C[C@H](CO)N1C[C@H](C)[C@H](CN(C)Cc2ccc(-c3ccccc3)cc2)Oc2ccc(NS(=O)(=O)c3ccc(Cl)cc3)cc2C1=O,-3.3,-2.3,56.3*
CC(C)NC(=O)N(C)C[C@@H]1Oc2ccc(NC(=O)Nc3ccccc3)cc2CC(=O)N([C@@H](C)CO)C[C@@H]1C,6.2,1.8,-8.8
C[C@@H]1CN([C@@H](C)CO)C(=O)c2cc(NC(=O)Nc3ccc(C(F)(F)F)cc3)ccc2O[C@H]1CN(C)CC1CCCCC1,-21.6,0.9,40.1
COc1ccc(CN(C)C[C@@H]2Oc3c(NC(=O)CCCCCC(=O)Nc4ccccc4N)cccc3C(=O)N([C@H](C)CO)C[C@H]2C)cc1,x,0.9,x
CC(C)NC(=O)N(C)C[C@H]1Oc2ccc(NS(=O)(=O)c3ccc(F)cc3)cc2CC(=O)N([C@@H](C)CO)C[C@H]1C,-0.8,-0.4,2.1
C[C@H]1CN([C@@H](C)CO)C(=O)c2cc(NC(=O)C3CC3)ccc2O[C@H]1CN(C)Cc1ccccc1,x,0.5,4.8
C[C@@H]1CN([C@H](C)CO)C(=O)c2cccc(NC(=O)c3nc4ccccc4s3)c2O[C@@H]1CN(C)S(=O)(=O)c1ccccc1,6.4,x,9.3
C[C@@H]1CN([C@H](C)CO)C(=O)c2cccc(NC(=O)c3nc4ccccc4s3)c2O[C@H]1CN(C)C(=O)Nc1ccc(C(F)(F)F)cc1,-1.7,1.3,60.7*
C[C@H](CO)N1C[C@H](C)[C@H](CN(C)C(=O)Nc2ccc3c(c2)OCO3)Oc2ncc(C#Cc3ccc(F)cc3)cc2C1=O,-2.5,1.9,-16.9
C[C@@H]1CCCCO[C@@H](CN(C)C(=O)c2ccncc2)[C@H](C)CN([C@H](C)CO)C(=O)c2cc(NC(=O)c3ccncc3)ccc2O1,x,-0.8,x
O=C(NO)c1ccc(C(=O)N/N=C/c2cccc(Oc3ccccc3)c2)cc1,5.4,-0.8,3.0
C[C@@H]1CN([C@@H](C)CO)C(=O)c2cccc(NC(=O)c3nc4ccccc4s3)c2O[C@@H]1CN(C)Cc1ccc(C(F)(F)F)cc1,-56.0,-0.6,61.4*
COC(=O)CCCCCCC(=O)N/N=C/c1ccc2c(c1)Cc1ccccc1-2,-2.2,-0.3,25.9
COc1cccc(S(=O)(=O)N(C)C[C@@H]2Oc3ncc(C#Cc4ccc(F)cc4)cc3C(=O)N([C@H](C)CO)C[C@@H]2C)c1,x,-0.5,72.9*
C[C@@H]1CN([C@H](C)CO)C(=O)c2cccc(NC(=O)CCCCCC(=O)Nc3ccccc3N)c2O[C@@H]1CN(C)Cc1ccc(C(F)(F)F)cc1,13.2,-0.1,54.0
C[C@H]1CCCCO[C@@H](CN(C)C(=O)Nc2ccccc2)[C@@H](C)CN([C@@H](C)CO)C(=O)c2cc(NC(=O)Nc3ccc(C(F)(F)F)cc3)ccc2O1,x,-0.1,x
C[C@@H]1CN([C@@H](C)CO)C(=O)Cc2cc(NS(=O)(=O)c3ccc(F)cc3)ccc2O[C@H]1CN(C)Cc1ccc(C(=O)Nc2ccccc2N)cc1,x,0.5,x
COc1ccc(NC(=O)Nc2ccc3c(c2)CC(=O)N([C@H](C)CO)C[C@@H](C)[C@H](CN(C)Cc2ccc(Oc4ccccc4)cc2)O3)cc1,-24.6,x,10.2
C[C@@H]1CN([C@H](C)CO)C(=O)c2cccc(NC(=O)c3ccc(-c4nccs4)cc3)c2O[C@H]1CN(C)Cc1ccc(C(=O)O)cc1,11.7,0.0,-10.2
SMILES,INS-1E rescue,A1 apoptosis 2,T cruzi intra
CNC[C@H]1Oc2c(NC(=O)Nc3ccc(F)cc3)cccc2C(=O)N([C@@H](C)CO)C[C@H]1C,2.3,-1.6,-31.4
COc1ccc(C#Cc2ccc3c(c2)[C@]2(C(=O)N3)[C@H](C(=O)O)[C@H]3C(=O)O[C@H](c4ccccc4)[C@H](c4ccccc4)N3[C@@H]2c2ccccc2OCCO)cc1,x,-1.0,x
C[C@@H]1CCCCO[C@H](CN(C)Cc2ccc(C(F)(F)F)cc2)[C@@H](C)CN([C@@H](C)CO)C(=O)c2cc(NC(=O)c3ccccc3)ccc2O1,x,-0.5,x
COc1ccc(S(=O)(=O)N(C)C[C@@H]2Oc3ncc(C#Cc4cccc(F)c4)cc3C(=O)N([C@H](C)CO)C[C@@H]2C)cc1,x,x,52.1
Cc1noc(C)c1S(=O)(=O)Nc1ccc2c(c1)CC(=O)N([C@H](C)CO)C[C@@H](C)[C@@H](CN(C)Cc1ccc(Cl)c(Cl)c1)O2,-28.4,x,60.6*
C[C@@H]1CCCCO[C@H](CN(C)C(=O)Nc2ccc(C(F)(F)F)cc2)[C@@H](C)CN([C@H](C)CO)C(=O)c2cc(NC(=O)Nc3cccc4ccccc34)ccc2O1,-6.6,1.0,67.2*
COc1ccc(CN(C)C[C@@H]2Oc3c(NC(=O)Nc4ccc(C(F)(F)F)cc4)cccc3C(=O)N([C@H](C)CO)C[C@H]2C)cc1,-76.6,-0.5,79.0*
C[C@@H]1CN([C@H](C)CO)C(=O)c2cc(NC(=O)Nc3ccc(C(F)(F)F)cc3)ccc2O[C@H]1CN(C)S(=O)(=O)c1ccc(F)cc1,-30.0,-1.5,64.6*
C[C@H](CO)N1C[C@H](C)[C@@H](CN(C)Cc2ccc(C(=O)Nc3ccccc3N)cc2)Oc2ccc(NC(=O)C3CC3)cc2CC1=O,x,-0.4,x
Cc1cc(C(=O)Nc2cccc3c2O[C@H](CN(C)Cc2ccc(C(F)(F)F)cc2)[C@H](C)CN([C@@H](C)CO)C3=O)n(C)n1,-2.7,-2.0,-4.0
C[C@@H]1CCCCO[C@H](CN(C)Cc2ccc(Cl)c(Cl)c2)[C@@H](C)CN([C@H](C)CO)C(=O)c2cc(NC(=O)Nc3ccc(F)cc3)ccc2O1,-9.0,-0.1,85.9*
C[C@H]1CN([C@@H](C)CO)C(=O)Cc2cc(NC(=O)C3CC3)ccc2O[C@H]1CN(C)C(=O)NC1CCCCC1,6.5,x,-7.0
C[C@@H]1CCCCO[C@@H](CN(C)Cc2ccc(C(=O)Nc3ccccc3N)cc2)[C@@H](C)CN([C@H](C)CO)C(=O)c2cc(NS(C)(=O)=O)ccc2O1,-14.6,-0.3,56.3*
